Test results as given in publication PMC7854449 (Advances in Therapy, 2020).

How the values were obtained:
[1] = Multiple-dose pharmacokinetics of OW s.c. semaglutide, plasma, LC-MS/MS; assay type: in vivo, healthy Chinese subjects
Outline: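 Healthy Chinese adults (18–55 y, BMI 20.0–24.9 kg/m2) got s.c. abdominal injections weekly for 13 weeks, starting at 0.25 mg and escalating every 4 weeks to 0.5 or 1.0 mg. Plasma was sampled frequently after the first and last doses, plus pre-dose in weeks 4, 8 and 11, and assayed by LC–MS/MS. Values below LLOQ were imputed. Non-compartmental linear trapezoidal AUC0–168 h used actual times. Ratios came from a log-scale linear model (dose group fixed) with 95% CI. Racc,DC = (AUCSS/last dose)/(AUCSD/0.25 mg).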

[2] = Safety and tolerability: treatment-emergent adverse events; assay type: in vivo, healthy Chinese subjects; settings: 13 weeks; for AEs leading to withdrawal, % (proportion of subjects) / AEs leading to withdrawal, E (number of events) / AEs leading to withdrawal, N (number of subjects) / AEs, % (proportion of subjects) / AEs, E (number of events) / AEs, N (number of subjects) / AEs, outcome not recovered/not resolved, % (proportion of subjects) / AEs, outcome not recovered/not resolved, E (number of events) / AEs, outcome not recovered/not resolved, N (number of subjects) / AEs, outcome recovered/resolved, % (proportion of subjects) / AEs, outcome recovered/resolved, E (number of events) / AEs, outcome recovered/resolved, N (number of subjects) / AEs, outcome recovering/resolving, % (proportion of subjects) / AEs, outcome recovering/resolving, E (number of events) / AEs, outcome recovering/resolving, N (number of subjects) / AEs, severity mild, % (proportion of subjects) / AEs, severity mild, E (number of events) / AEs, severity mild, N (number of subjects) / AEs, severity moderate, % (proportion of subjects) / AEs, severity moderate, E (number of events) / AEs, severity moderate, N (number of subjects) / AEs, severity severe, % (proportion of subjects) / AEs, severity severe, E (number of events) / AEs, severity severe, N (number of subjects) / Serious AEs, % (proportion of subjects) / Serious AEs, E (number of events) / Serious AEs, N (number of subjects): 12 subjects
Outline: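 This was a single-centre, randomised trial in 36 healthy Chinese adults, 12 per arm, double-blind within dose level, with placebo arms pooled. Test compound or matching placebo was injected s.c. in the abdomen once weekly for 13 weeks, escalating every 4 weeks to 0.5 or 1.0 mg. Treatment-emergent AEs were untoward occurrences after the first dose and before the follow-up visit, counted as subjects and events.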

[3] = cited from earlier work

SMILES: CC[C@H](C)[C@H](NC(=O)[C@H](Cc1ccccc1)NC(=O)[C@H](CCC(=O)O)NC(=O)[C@H](CCCCNC(=O)COCCOCCNC(=O)COCCOCCNC(=O)CC[C@H](NC(=O)CCCCCCCCCCCCCCCCC(=O)O)C(=O)O)NC(=O)[C@H](C)NC(=O)[C@H](C)NC(=O)[C@H](CCC(N)=O)NC(=O)CNC(=O)[C@H](CCC(=O)O)NC(=O)[C@H](CC(C)C)NC(=O)[C@H](Cc1ccc(O)cc1)NC(=O)[C@H](CO)NC(=O)[C@H](CO)NC(=O)[C@@H](NC(=O)[C@H](CC(=O)O)NC(=O)[C@H](CO)NC(=O)[C@@H](NC(=O)[C@H](Cc1ccccc1)NC(=O)[C@@H](NC(=O)CNC(=O)[C@H](CCC(=O)O)NC(=O)C(C)(C)NC(=O)[C@@H](N)Cc1cnc[nH]1)[C@@H](C)O)[C@@H](C)O)C(C)C)C(=O)N[C@@H](C)C(=O)N[C@@H](Cc1c[nH]c2ccccc12)C(=O)N[C@@H](CC(C)C)C(=O)N[C@H](C(=O)N[C@@H](CCCNC(=N)N)C(=O)NCC(=O)N[C@@H](CCCNC(=N)N)C(=O)NCC(=O)O)C(C)C [semaglutide, Semaglutide]
- Racc,DC (dose-corrected accumulation ratio) ([1]; OW s.c. dosing, both dose groups): approximately 2
- treatment ratio (1.0 mg/0.5 mg) for Cmax,SS ([1]; [95% CI], dose proportionality): 1.94 [1.74; 2.16]
- treatment ratio (1.0 mg/0.5 mg) for AUC0–168 h,SS ([1]; linear normal model on log-transformed values, [95% CI], dose proportionality): 1.99 [1.78; 2.23]
- AEs leading to withdrawal, % (proportion of subjects) ([2]; OW s.c. 0.5 mg): 0%
- AEs leading to withdrawal, E (number of events) ([2]; OW s.c. 0.5 mg): 0
- AEs leading to withdrawal, N (number of subjects) ([2]; OW s.c. 0.5 mg): 0
- AEs, % (proportion of subjects) ([2]; OW s.c. 0.5 mg): 83%
- AEs, E (number of events) ([2]; OW s.c. 0.5 mg): 44
- AEs, N (number of subjects) ([2]; OW s.c. 0.5 mg): 10
- AEs, outcome not recovered/not resolved, % (proportion of subjects) ([2]; OW s.c. 0.5 mg): 0%
- AEs, outcome not recovered/not resolved, E (number of events) ([2]; OW s.c. 0.5 mg): 0
- AEs, outcome not recovered/not resolved, N (number of subjects) ([2]; OW s.c. 0.5 mg): 0
- AEs, outcome recovered/resolved, % (proportion of subjects) ([2]; OW s.c. 0.5 mg): 83%
- AEs, outcome recovered/resolved, E (number of events) ([2]; OW s.c. 0.5 mg): 44
- AEs, outcome recovered/resolved, N (number of subjects) ([2]; OW s.c. 0.5 mg): 10
- AEs, outcome recovering/resolving, % (proportion of subjects) ([2]; OW s.c. 0.5 mg): 0%
- AEs, outcome recovering/resolving, E (number of events) ([2]; OW s.c. 0.5 mg): 0
- AEs, outcome recovering/resolving, N (number of subjects) ([2]; OW s.c. 0.5 mg): 0
- AEs, severity mild, % (proportion of subjects) ([2]; OW s.c. 0.5 mg): 83%
- AEs, severity mild, E (number of events) ([2]; OW s.c. 0.5 mg): 44
- AEs, severity mild, N (number of subjects) ([2]; OW s.c. 0.5 mg): 10
- AEs, severity moderate, % (proportion of subjects) ([2]; OW s.c. 0.5 mg): 0%
- AEs, severity moderate, E (number of events) ([2]; OW s.c. 0.5 mg): 0
- AEs, severity moderate, N (number of subjects) ([2]; OW s.c. 0.5 mg): 0
- AEs, severity severe, % (proportion of subjects) ([2]; OW s.c. 0.5 mg): 0%
- AEs, severity severe, E (number of events) ([2]; OW s.c. 0.5 mg): 0
- AEs, severity severe, N (number of subjects) ([2]; OW s.c. 0.5 mg): 0
- Serious AEs, % (proportion of subjects) ([2]; OW s.c. 0.5 mg): 0%
- Serious AEs, E (number of events) ([2]; OW s.c. 0.5 mg): 0
- Serious AEs, N (number of subjects) ([2]; OW s.c. 0.5 mg): 0
- AEs leading to withdrawal, % (proportion of subjects) ([2]; OW s.c. 1.0 mg): 0%
- AEs leading to withdrawal, E (number of events) ([2]; OW s.c. 1.0 mg): 0
- AEs leading to withdrawal, N (number of subjects) ([2]; OW s.c. 1.0 mg): 0
- AEs, % (proportion of subjects) ([2]; OW s.c. 1.0 mg): 92%
- AEs, E (number of events) ([2]; OW s.c. 1.0 mg): 58
- AEs, N (number of subjects) ([2]; OW s.c. 1.0 mg): 11
- AEs, outcome not recovered/not resolved, % (proportion of subjects) ([2]; OW s.c. 1.0 mg): 0%
- AEs, outcome not recovered/not resolved, E (number of events) ([2]; OW s.c. 1.0 mg): 0
- AEs, outcome not recovered/not resolved, N (number of subjects) ([2]; OW s.c. 1.0 mg): 0
- AEs, outcome recovered/resolved, % (proportion of subjects) ([2]; OW s.c. 1.0 mg): 92%
- AEs, outcome recovered/resolved, E (number of events) ([2]; OW s.c. 1.0 mg): 57
- AEs, outcome recovered/resolved, N (number of subjects) ([2]; OW s.c. 1.0 mg): 11
- AEs, outcome recovering/resolving, % (proportion of subjects) ([2]; OW s.c. 1.0 mg): 8%
- AEs, outcome recovering/resolving, E (number of events) ([2]; OW s.c. 1.0 mg): 1
- AEs, outcome recovering/resolving, N (number of subjects) ([2]; OW s.c. 1.0 mg): 1
- AEs, severity mild, % (proportion of subjects) ([2]; OW s.c. 1.0 mg): 92%
- AEs, severity mild, E (number of events) ([2]; OW s.c. 1.0 mg): 57
- AEs, severity mild, N (number of subjects) ([2]; OW s.c. 1.0 mg): 11
- AEs, severity moderate, % (proportion of subjects) ([2]; OW s.c. 1.0 mg): 8%
- AEs, severity moderate, E (number of events) ([2]; OW s.c. 1.0 mg): 1
- AEs, severity moderate, N (number of subjects) ([2]; OW s.c. 1.0 mg): 1
- AEs, severity severe, % (proportion of subjects) ([2]; OW s.c. 1.0 mg): 0%
- AEs, severity severe, E (number of events) ([2]; OW s.c. 1.0 mg): 0
- AEs, severity severe, N (number of subjects) ([2]; OW s.c. 1.0 mg): 0
- Serious AEs, % (proportion of subjects) ([2]; OW s.c. 1.0 mg): 0%
- Serious AEs, E (number of events) ([2]; OW s.c. 1.0 mg): 0
- Serious AEs, N (number of subjects) ([2]; OW s.c. 1.0 mg): 0
- severity of gastrointestinal adverse events ([2]; OW s.c. 0.5 and 1.0 mg, none led to treatment discontinuation): mild
- deaths ([2]; whole trial, OW s.c. 0.5 and 1.0 mg): no deaths
- half-life (t½) [3]: ≈ 1 week
